Screening results (PubChem)
Compounds with a hit are over-represented: about 2.4% of the library has one in this group of screens.
Apaf1 inhib – blocks human Apaf-1 apoptosome activity | O14727 | reconstituted apoptosome caspase-3 activity, DEVD-Rh110 fluorescence | inhibition, % at 20 µM | actives 0.71% (n = 330,000) | AID 489030; active means inhibition of at least 40% at 20 µM
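Medium: Hepes buffer, pH 7.5 / System: biochemical Apaf-1 apoptosome reconstitution / Measured by: Rh110 fluorescence, excitation 480 nm, emission 540 nm / Times: compound with Apaf-1, dATP, procaspase-3 30 min, then 50 min reaction, room temperature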
SIAE inh – blocks human sialic acid acetylesterase. Q9HAT2. SIAE FP-Rh probe binding, fluorescence polarization. inhibition, % at 9.66 µM. actives 0.69% (n = 370,000);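 active means inhibition above a cutoff: mean of compounds within the control limits plus 3 SD of those, cut at about 17% in these data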
PAD4 inh – blocks human protein arginine deiminase 4. AID 485272. Q9UM07. actives 0.41% (n = 330,000). recombinant PAD4, RCA probe fluorescence polarization. inhibition, % at 6.36 µM;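 active means percent inhibition above a cutoff equal to the mean of all tested compounds plus 3 SD, cut at about 15% in these data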
Target sequence (Q9UM07 whole entry, looked up): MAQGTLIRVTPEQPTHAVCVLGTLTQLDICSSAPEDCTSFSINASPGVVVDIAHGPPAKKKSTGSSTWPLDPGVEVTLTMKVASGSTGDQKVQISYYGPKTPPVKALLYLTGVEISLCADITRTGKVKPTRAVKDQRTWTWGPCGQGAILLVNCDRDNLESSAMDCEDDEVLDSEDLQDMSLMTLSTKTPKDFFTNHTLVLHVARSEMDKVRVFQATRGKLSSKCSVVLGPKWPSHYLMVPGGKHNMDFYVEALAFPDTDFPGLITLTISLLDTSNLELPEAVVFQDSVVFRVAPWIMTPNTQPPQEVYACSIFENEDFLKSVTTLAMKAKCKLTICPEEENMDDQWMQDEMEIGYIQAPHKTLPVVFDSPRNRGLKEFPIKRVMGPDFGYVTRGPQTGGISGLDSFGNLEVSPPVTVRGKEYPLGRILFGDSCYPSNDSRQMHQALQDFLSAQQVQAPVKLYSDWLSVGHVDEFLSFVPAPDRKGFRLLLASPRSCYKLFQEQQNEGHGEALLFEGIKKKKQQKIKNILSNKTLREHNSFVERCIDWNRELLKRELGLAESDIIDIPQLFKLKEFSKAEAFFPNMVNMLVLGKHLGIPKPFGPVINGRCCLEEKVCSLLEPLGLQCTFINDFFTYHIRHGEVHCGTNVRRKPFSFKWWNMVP
GSTO1 counter – counter-screen for RBBP9 inhibitors: inhibitors of human GSTO1; P78417; recombinant GSTO1, activity-based probe fluorescence polarization; inhibition, % at 5.96 µM; actives 1.1% (n = 300,000); AID 1974;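 active means inhibition above the campaign mean inhibition plus 3 SD, cut at about 35% in these data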
TDP2 inh – TDP2 (human) inhibition, absorbance primary screen. recombinant TDP2, T5PNP hydrolysis, p-nitrophenol absorbance 415 nm. inhibition, % at 12.8 µM. actives 0.34% (n = 370,000). O95551;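 active means inhibition above the mean of all tested compounds plus 3 SD, set per campaign, cut at about 25% in these data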
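Material: recombinant human TDP2; quantity: TDP2 enzyme at 120 nM final; medium: Tris-HCl pH 7.5 with MgCl2; compound: single concentration, 12.8 µM nominal, with 1% DMSO; incubation: 2 h enzyme incubation at 37 °C; signal: epi absorbance; measure: percent inhibition; benchmarks: high control without enzyme, low control DMSO plus TDP2; repeats: singlicate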
TCR-CD3 inh – inhibitors of human TCR-CD3 interaction | inhibition, % at 9.4 µM | actives 0.37% (n = 360,000) | TAMRA-labeled TCR probe fluorescence, biochemical; in the data active means inhibition above about 19%;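 further: recombinant mutant TCR 2C K166C tagged with TAMRA read by polarization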
SIAE confirm – confirmation of human SIAE inhibitors. shares compounds with SIAE inh. SIAE FP-Rh activity-based probe, fluorescence polarization. inhibition, % at 9.66 µM. actives 13% (n = 2,300). AID 1117263;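 active means mean inhibition of the replicates above the hit cutoff set in the primary screen, cut at about 17% in these data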;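 further: inhibitors lower polarization as more probe stays unbound to SIAE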
Of the large screens only hits and unclear results are named; the others gave an inactive call (follow-up assays come after a bar, where shown).

COc1ccc([N+](=O)[O-])cc1NCc1cccc([N+](=O)[O-])c1	none
COc1ccccc1N1CCN(C2CCCN(Cc3cccc(O)c3)C2)CC1 (stereo not given)	SIAE inh 17 | SIAE confirm inactive
COCCNC(=O)c1nc2ccccc2s1	SIAE inh 19 | SIAE confirm inactive
COc1ccc(CNc2cccc3[nH]c(C(F)(F)F)nc23)cc1OC	SIAE inh 19 | SIAE confirm inactive
CCOC(=O)c1sc(NC(=O)c2cccc(S(=O)(=O)N3c4ccccc4CC3C)c2)cc1C (stereo not given)	none
CCOC(=O)Cc1csc(NS(=O)(=O)c2ccc(F)cc2)n1	SIAE inh 19 | SIAE confirm inactive
CCN(c1ccccc1)S(=O)(=O)c1ccc2c(c1)CCCN2C(C)=O	none
CCCCCCSc1nnc(-c2cnn(-c3ccccc3)c2-n2cccc2)n1C	none
Cc1cc(C(=O)COC(=O)c2ccc[nH]c2=O)c(C)n1C1CC1	SIAE inh 23 | SIAE confirm inactive
Cc1cccn2c(=O)c3cc(C(=O)NC(C)c4ccccc4)c(=N)n(CCCn4ccnc4)c3nc12 (stereo not given)	none
COc1ccc(N2C(=O)CSC2c2cccc(OC)c2OC)cc1 (stereo not given)	SIAE inh 23 (no result: Apaf1 inhib) | SIAE confirm inactive
O=C(Nc1nc(-c2ccccn2)cs1)c1ccc(-c2ccccc2F)o1	none (no result: GSTO1 counter)
CCN(Cc1ccccc1)C(=O)Nc1c(Cl)cccc1Cl	none (no result: Apaf1 inhib, PAD4 inh, GSTO1 counter)
COc1cccc(C(=O)OC(C)C(=O)Nc2ccc3c(c2)OCO3)c1 (stereo not given)	SIAE inh 19 (no result: GSTO1 counter) | SIAE confirm inactive
CC(=O)Nc1ccc(S(=O)(=O)N(C)CC(=O)OCC(=O)N2CCCCC2)cc1	none
CCOC(=O)Cn1c(=O)oc2cc(S(=O)(=O)Nc3cc(OCC)ccc3OCC)ccc21	none
COc1cc(CNc2ncnc3c2[nH]c2ccc(C)cc23)cc(OC)c1	SIAE inh 37 | SIAE confirm inactive
COc1ccc(-n2nc(C(=O)NCC(=O)N3CCC(C)CC3)c3ccccc3c2=O)cc1	none
C/C(=N\NC(=S)NC(C)C)c1cccc([N+](=O)[O-])c1	SIAE inh 20 | SIAE confirm inactive
Cc1ccccc1C(=O)NC(=S)Nc1ncccn1	none
O=[N+]([O-])c1c(NCCO)cc(N2CCC3(CC2)OCCO3)c2nonc12	none
CCOC(=O)c1ccc(CNC(=O)C2CCC(=O)N(Cc3cccc(OC)c3)C2)o1 (stereo not given)	none
CCN1C(=O)/C(=C2/C(=O)N3c4c(cc(OC(C)=O)cc42)C(C)=CC3(C)C)SC1=S	SIAE inh 17 | SIAE confirm inactive
CC(C)C(OC(=O)CN1C(=O)COc2ccccc21)C(=O)NC1CCCCC1 (stereo not given)	SIAE inh 18 | SIAE confirm inactive
O=C(O)c1ccc(Nc2cccc(F)c2)c([N+](=O)[O-])c1	SIAE inh 20 | SIAE confirm inactive
COc1ccc(NC(=O)n2ncc3c(C)cccc32)cc1OC	SIAE inh 17 | SIAE confirm inactive
CC(C)c1ccc(NC2CCCN(C(=O)CN3C(=O)CSC3=O)C2)cc1 (stereo not given)	SIAE inh 17 | SIAE confirm inactive
O=C(CSc1nnc(-c2ccncc2)n1C1CC1)c1cccs1	none (no result: Apaf1 inhib, PAD4 inh, GSTO1 counter)
O=C(Nc1ccccc1N1CCOCC1)c1cc(F)cc(F)c1	none
Cc1[nH]n(-c2ncc(-c3ccccc3)s2)c(=O)c1C(c1ccc(Br)cc1)C(C#N)C#N (stereo not given)	SIAE inh 24 | SIAE confirm inactive
Cc1nc(SCC(=O)N(CC(C)C)C2CCS(=O)(=O)C2)c2ccccc2n1 (stereo not given)	SIAE inh 17 (no result: GSTO1 counter) | SIAE confirm inactive
Cc1ccc(OCCn2cc(/C(N)=N/O)c3ccccc32)cc1C	SIAE inh 20 | SIAE confirm inactive
Cc1ccc(OCC(=O)OCc2nc3scc(-c4ccccc4)c3c(=O)[nH]2)cc1C	SIAE inh 18 | SIAE confirm inactive
COc1cc(OC)c2cc(C(=O)N[C@H](C(=O)N3CCC[C@H]3C(=O)O)C(C)C)n(C)c2c1	none
CN(Cc1ccccn1)C(=O)CC1C(=O)NCCN1Cc1cccc(Oc2ccccc2)c1 (stereo not given)	none
CCNc1ccc(Br)cc(C(=O)/C=C/c2ccc(Cl)cc2)c1=O	none (no result: SIAE inh, TDP2 inh, TCR-CD3 inh)
Cc1ccc2oc(C(=O)NCc3ccc(S(N)(=O)=O)cc3)cc(=O)c2c1	none
Cc1ccccc1S(=O)(=O)c1cc2ccccc2nc1N	none
CC(C)CC(=O)Nc1nnc(-c2ccco2)s1	SIAE inh 18 | SIAE confirm inactive
O=c1cc(N2CCCCC2)c(-c2ccccc2)nn1Cc1ccccc1	none
O=C(NCCOC(=O)c1ccc(F)cc1)c1ccc(F)cc1	none
CCc1ccc(C(=O)/C=C/NCc2ccc(F)cc2)cc1	none
CC1CCN(C(=O)COC(=O)c2cc([N+](=O)[O-])ccc2N2CCOCC2)CC1	none
O=C(N[C@H](CO)Cc1ccccc1)[C@H]1O[C@@H](n2ccc(=O)[nH]c2=O)[C@H](O)[C@@H]1O	SIAE inh 48 (no result: Apaf1 inhib, PAD4 inh, GSTO1 counter) | SIAE confirm 44
COc1ccc(C(=O)Nc2cc(OC)c(Cl)cc2OC)cc1	none
Cc1ccc(-c2cnc(SCCNC(=O)c3ccco3)[nH]2)cc1	SIAE inh 17 | SIAE confirm inactive
CN(C)c1ccc(NC(=O)CSc2nnc(C3CCCCC3)n2N)cc1	SIAE inh 20 | SIAE confirm inactive
S=C(Nc1ccc(Nc2ccccc2)cc1)Nc1ccccn1	SIAE inh 32 | SIAE confirm inactive
Cc1ccc(C)c(NC(=O)CN(C)C(=O)Cn2c(=O)oc3ccccc32)c1	none
Cc1nnc(NCCc2ccccc2)c2ccccc12	none
O=[N+]([O-])c1cccc(N/N=C/c2cccc(O)c2O)c1	SIAE inh 23, GSTO1 counter 35 | SIAE confirm inactive
COc1ccc(-c2ccc(CCC(=O)O)n2NC(=O)c2cccs2)cc1	none
CN(C)C(=O)C1Cc2ccccc2CN1S(=O)(=O)c1cccs1 (stereo not given)	none
Clc1ccc2c(N/N=C/c3ccc(Br)cc3)ccnc2c1	SIAE inh 19 (no result: Apaf1 inhib) | SIAE confirm inactive
Cc1nc(-c2ccc(-c3ccon3)s2)no1	none
O=C(CCC(=O)N(CC(=O)NC1CCCC1)c1cccc(F)c1)Nc1nccs1	SIAE inh 18 | SIAE confirm inactive
CCOC(=O)c1c(C)[nH]c(C(=O)NCCc2ccc(OC)c(OC)c2)c1C	SIAE inh 22 | SIAE confirm inactive
O=C(Nc1cc(Cl)ccc1N1CCOCC1)c1ccc(Br)o1	SIAE inh 24 | SIAE confirm inactive
CCN(CC)c1ccc(/C=N/N2CCN(Cc3ccccc3Cl)CC2)c(O)c1	SIAE inh 22 | SIAE confirm inactive
